In brackets after ≈: the same amount, converted by molar mass.
Key:
Escherichia coli = experiment: Antimicrobial activity against Escherichia coli MTCC-443 after 24 hrs by broth dilution method; format: functional; conditions: MTCC-443, 24 h
Method in brief: (§1)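 NCCLS broth dilution in Mueller Hinton broth with 2% DMSO as vehicle. Primary screen at 1000, 500 and 250 µg/mL; actives retested at 200 to 6.25 µg/mL. Inoculum 10⁶ CFU/mL, set by turbidity. Incubated 24 h at 37 °C; growth read visually and spectrophotometrically. MIC is the lowest concentration arresting growth. Chloramphenicol was the positive control; DMSO and water were negative controls.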

Pseudomonas aeruginosa = experiment: Antimicrobial activity against Pseudomonas aeruginosa MTCC-1688 after 24 hrs by broth dilution method; format: functional; conditions: MTCC-1688, 24 h; method in brief: as §1
Staphylococcus aureus [1] = experiment: Antimicrobial activity against Staphylococcus aureus MTCC-96 after 24 hrs by broth dilution method; format: functional; conditions: MTCC-96, 24 h; method in brief: as §1
Streptococcus pyogenes = experiment: Antimicrobial activity against Streptococcus pyogenes MTCC-442 after 24 hrs by broth dilution method; format: functional; conditions: MTCC-442, 24 h; method in brief: as §1
[2] = tested on: Mycobacterium tuberculosis; experiment: Antitubercular activity against Mycobacterium tuberculosis H37Rv ATCC 27294 after 5 to 8 days by BACTEC 12B method; format: functional
Vero = experiment: Cytotoxicity against african green monkey Vero cells after 72 hrs by MTS-PMS method; format: cell-based; conditions: Chlorocebus sabaeus
Method in brief: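 Vero cells in DMEM with 10% FBS at 37 °C, 5% CO2, diluted to 10^6 cells/mL. Threefold serial dilutions gave final […] to 0.12 µg/mL with 1% DMSO. Incubated 72 h, washed with HBSS, then MTS-PMS (100:20) added for 3 h; absorbance read at 490 nm. Triplicate wells, assay repeated three times. Controls set as 100% viability; IC50 taken as 50% growth inhibition.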

Staphylococcus aureus [3] = experiment: Antimicrobial activity against methicillin-resistant Staphylococcus aureus ATCC 43300 after 24 hrs by broth dilution method; format: functional; conditions: ATCC 43300, 24 h
Method in brief: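 Broth dilution per NCCLS in Mueller Hinton broth; compounds in 2% DMSO, 1000 µg/mL stock; primary screen 1000, 500, 250 µg/mL, then secondary dilutions 200 to 6.25 µg/mL. Inoculum 10⁶ CFU/mL by turbidity; 24 h at 37 °C, growth read visually and spectrophotometrically. MIC = lowest concentration arresting growth. DMSO/water negative control; chloramphenicol positive control.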

Staphylococcus aureus [4] = experiment: Ratio of ciprofloxacin MIC to compound MIC for methicillin-resistant Staphylococcus aureus ATCC 43300 after 24 hrs by broth dilution method; format: functional
Staphylococcus aureus [5] = experiment: Ratio of chloramphenicol MIC to compound MIC for methicillin-resistant Staphylococcus aureus ATCC 43300 after 24 hrs by broth dilution method; format: functional

Compound	MIC (Escherichia coli)	MIC (Pseudomonas aeruginosa)	MIC (Staphylococcus aureus [1])	MIC (Streptococcus pyogenes)	MIC [2]	IC50 (Vero)	MIC (Staphylococcus aureus [3])	Ratio (Staphylococcus aureus [4])	Ratio (Staphylococcus aureus [5])
C/C(=N\n1c(/N=C/c2ccccc2C)c(C#N)c(-c2ccc([N+](=O)[O-])cc2)c(C#N)c1=O)c1nc2ccccc2[nH]1	250 µg/mL (≈ 462 µM)	250 µg/mL (≈ 462 µM)	125 µg/mL (≈ 231 µM)	100 µg/mL (≈ 185 µM)	9.17 µg/mL (≈ 17 µM)	34.5 µg/mL (≈ 63.9 µM)			
C/C(=N\n1c(/N=C/c2cccc(C)c2)c(C#N)c(-c2ccc([N+](=O)[O-])cc2)c(C#N)c1=O)c1nc2ccccc2[nH]1	100 µg/mL (≈ 185 µM)	100 µg/mL (≈ 185 µM)	100 µg/mL (≈ 185 µM)	100 µg/mL (≈ 185 µM)	2.07 µg/mL (≈ 3.83 µM)	> 39.4 µg/mL			
C/C(=N\n1c(/N=C/c2ccc(C)cc2)c(C#N)c(-c2ccc([N+](=O)[O-])cc2)c(C#N)c1=O)c1nc2ccccc2[nH]1	250 µg/mL (≈ 462 µM)	250 µg/mL (≈ 462 µM)	250 µg/mL (≈ 462 µM)	125 µg/mL (≈ 231 µM)	6.28 µg/mL (≈ 11.6 µM)	> 39.4 µg/mL			
COc1cccc(/C=N/c2c(C#N)c(-c3ccc([N+](=O)[O-])cc3)c(C#N)c(=O)n2/N=C(\C)c2nc3ccccc3[nH]2)c1	250 µg/mL (≈ 449 µM)	500 µg/mL (≈ 898 µM)	100 µg/mL (≈ 180 µM)	250 µg/mL (≈ 449 µM)	18 µg/mL (≈ 32.3 µM)	24.2 µg/mL (≈ 43.5 µM)			
COc1ccc(/C=N/c2c(C#N)c(-c3ccc([N+](=O)[O-])cc3)c(C#N)c(=O)n2/N=C(\C)c2nc3ccccc3[nH]2)cc1	500 µg/mL (≈ 898 µM)	500 µg/mL (≈ 898 µM)	250 µg/mL (≈ 449 µM)	250 µg/mL (≈ 449 µM)	23.5 µg/mL (≈ 42.2 µM)	25.4 µg/mL (≈ 45.6 µM)			
C/C(=N\n1c(/N=C/c2cccc([N+](=O)[O-])c2)c(C#N)c(-c2ccc([N+](=O)[O-])cc2)c(C#N)c1=O)c1nc2ccccc2[nH]1	250 µg/mL (≈ 437 µM)	500 µg/mL (≈ 875 µM)	250 µg/mL (≈ 437 µM)	500 µg/mL (≈ 875 µM)	28.3 µg/mL (≈ 49.6 µM)	27.6 µg/mL (≈ 48.3 µM)			
C/C(=N\n1c(/N=C/c2ccc([N+](=O)[O-])cc2)c(C#N)c(-c2ccc([N+](=O)[O-])cc2)c(C#N)c1=O)c1nc2ccccc2[nH]1	1000 µg/mL (≈ 1750 µM)	1000 µg/mL (≈ 1750 µM)	500 µg/mL (≈ 875 µM)	500 µg/mL (≈ 875 µM)	32.2 µg/mL (≈ 56.4 µM)	16.1 µg/mL (≈ 28.1 µM)			
C/C(=N\n1c(/N=C/c2cccc(Br)c2)c(C#N)c(-c2ccc([N+](=O)[O-])cc2)c(C#N)c1=O)c1nc2ccccc2[nH]1	25 µg/mL (≈ 41.3 µM)	25 µg/mL (≈ 41.3 µM)	12.5 µg/mL (≈ 20.6 µM)	25 µg/mL (≈ 41.3 µM)	10.3 µg/mL (≈ 17 µM)	> 39.4 µg/mL	12.5 µg/mL (≈ 20.6 µM)	2	4
C/C(=N\n1c(/N=C/c2ccc(Br)cc2)c(C#N)c(-c2ccc([N+](=O)[O-])cc2)c(C#N)c1=O)c1nc2ccccc2[nH]1	50 µg/mL (≈ 82.6 µM)	50 µg/mL (≈ 82.6 µM)	25 µg/mL (≈ 41.3 µM)	50 µg/mL (≈ 82.6 µM)	13.8 µg/mL (≈ 22.8 µM)	> 39.4 µg/mL	6.25 µg/mL (≈ 10.3 µM)	4	8
O=C(N[C@H](CO)[C@H](O)c1ccc([N+](=O)[O-])cc1)C(Cl)Cl [CHLORAMPHENICOL]	50 µg/mL (≈ 155 µM)	50 µg/mL (≈ 155 µM)	50 µg/mL (≈ 155 µM)	50 µg/mL (≈ 155 µM)			50 µg/mL (≈ 155 µM)		
O=C(O)c1cn(C2CC2)c2cc(N3CCNCC3)c(F)cc2c1=O [CIPROFLOXACIN]	25 µg/mL (≈ 75.4 µM)		50 µg/mL (≈ 151 µM)	50 µg/mL (≈ 151 µM)					
NNC(=O)c1ccncc1 [ISONIAZID]					0.24 µg/mL (≈ 1.75 µM)				
